# Data published in ChEMBL document CHEMBL1135550, “Highly potent geminal bisphosphonates. From pamidronate disodium (Aredia) to zoledronic acid (Zometa)” (J Med Chem, 2002).
# Tests used:
# [1] = test system: Rattus norvegicus; assay: Effective dose after subcutaneous administration to TPTX rats for 50% reduction of hypercalcemia; assay type: functional; conditions: sc
# In short: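 Young male rats (130-150 g) were thyroparathyroidectomized and allowed 4 days to recover, then fasting serum was sampled. Animals with serum Ca above 1.88 mM were discarded, and the rest were randomized into groups of 5. On days 5-8, 1,25(OH)2D3 (125 pmol/kg sc) was given with graded sc doses of bisphosphonate, and total serum calcium was measured. ED50 is the sc dose halving the hypercalcemia.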
# [2] = Therapeutic ratio comparing nephrotoxic potential versus bone antiresorptive potency (reciprocal of ED50 (TPTX assay) / the total urinary malate dehydrogenase excretion); assay type: ADME, tissue-based, Urine
# In short: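 Rats received repeated sc injections, with saline-injected controls. Malate dehydrogenase was totalled in units over eight 24-h urine collections from the start of dosing. The ratio is the reciprocal of the TPTX hypercalcemia ED50 (mg/kg) divided by total urinary MDH units.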
# [3] = organism: Mus musculus; assay: Inhibition of bone resorption in the calvaria assay of mouse; assay type: functional
# [4] = Ratio of calvaria mineralization to calvaria bone resorption; assay type: functional
# [5] = organism: Mus musculus; assay: Inhibition of bone mineralization in the calvaria assay of mouse; assay type: functional
# [6] = organism: Rattus norvegicus; assay: Effective dose for increased cancellous bone area in young intact rats after a treatment period of 10 days; assay type: functional; conditions: 240 h
# [7] = organism: Rattus norvegicus; assay: Compound was tested for increased urinary excretion of MDH in rats after a treatment period of 14 days in renal tolerability model; assay type: functional, Urine
# [8] = organism: Mus musculus; assay: Inhibition of mineralization in the calvaria assay of mouse; assay type: functional
# In short: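 In vitro mineralization assay in mouse calvaria cultures. The read-out is calcium incorporation into the calvaria.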
# [9] = organism: Rattus norvegicus; assay: Compound was tested for increased mucosal permeability of perfused ileal loop in rats after a treatment period of 2 hr in intestinal tolerability model; assay type: functional
# [10] = organism: Rattus norvegicus; assay: Effective dose for increased cancellous bone hydroxy proline in young intact rats after a treatment period of 10 days; assay type: functional; conditions: 240 h
# [11] = organism: Rattus norvegicus; assay: Effective dose for increased cancellous bone calcium in young intact rats after a treatment period of 10 days; assay type: functional; conditions: 240 h
# [12] = organism: Rattus norvegicus; assay: Effective dose for increased serum urea level rats after a treatment period of 1 hr in renal tolerability model; assay type: functional
# [13] = organism: Rattus norvegicus; assay: Effective dose for increased radiographic bone density in young intact rats after a treatment period of 10 days; assay type: functional; conditions: 240 h
SMILES,ED50 [1],also measured
O=P(O)(O)C(O)(Cn1cccn1)P(=O)(O)O,> 300 µg/kg,–
CN(CCCCCCc1ccccc1)CCC(O)(P(=O)(O)O)P(=O)(O)O,1500 µg/kg,–
O=P(O)(O)C(O)(CCCN1CCCC1)P(=O)(O)O,25 µg/kg,–
CN(CCCOc1ccc(Cl)cc1)CCC(O)(P(=O)(O)O)P(=O)(O)O,1.3 µg/kg,–
O=P(O)(O)C(O)(CCN1CCCC1)P(=O)(O)O,10 µg/kg,–
CN(C)CCC(O)(P(=O)(O)O)P(=O)(O)O [OLPADRONIC ACID],12 µg/kg,–
CCCCc1cnc(NC(P(=O)(O)O)P(=O)(O)O)s1,0.9 µg/kg,–
O=P(O)(O)C(Nc1nccn1Cc1ccccc1)P(=O)(O)O,75 µg/kg,–
CCCCCN(C)CCC(O)(P(=O)(O)O)P(=O)(O)O [IBANDRONIC ACID],1.1 µg/kg,–
CN(CCCOc1ccc(F)cc1)CCC(O)(P(=O)(O)O)P(=O)(O)O,0.6 µg/kg,–
O=P(O)(O)C(O)(CCNCCCc1ccccc1)P(=O)(O)O,20 µg/kg,–
CC(C)c1cnc(NC(P(=O)(O)O)P(=O)(O)O)s1,200 µg/kg,–
CCCCCN(C)C(C)CC(O)(P(=O)(O)O)P(=O)(O)O (stereo not drawn),65 µg/kg,–
CN(C)CCC(P(=O)(O)O)P(=O)(O)O,100 µg/kg,–
Cc1csc(NC(P(=O)(O)O)P(=O)(O)O)n1,100 µg/kg,–
O=P(O)(O)C(O)(CCN1CCN(c2ccccc2)CC1)P(=O)(O)O,> 10000 µg/kg,–
CN(CCCCc1ccccc1)CCC(O)(P(=O)(O)O)P(=O)(O)O,0.4 µg/kg,–
CCN(CC)CCC(O)(P(=O)(O)O)P(=O)(O)O,3 µg/kg,–
O=P(O)(O)C(O)(CCn1ccnc1)P(=O)(O)O,45 µg/kg,–
CCCN(CCCOc1ccccc1)CCC(O)(P(=O)(O)O)P(=O)(O)O,10 µg/kg,–
CC(N)CC(O)(P(=O)(O)O)P(=O)(O)O (stereo not drawn),3.4 µg/kg,–
CN1CCN(CCC(O)(P(=O)(O)O)P(=O)(O)O)CC1,~400 µg/kg,–
O=P(O)(O)C(Nc1nc2ccccc2s1)P(=O)(O)O,> 3000 µg/kg,–

SMILES,ED50 [1],also measured
CCc1cnc(NC(P(=O)(O)O)P(=O)(O)O)s1,1.5 µg/kg,–
NCCCCCC(O)(P(=O)(O)O)P(=O)(O)O [NERIDRONIC ACID],60 µg/kg,–
CN(CCCc1ccc(Cl)cc1)CCC(O)(P(=O)(O)O)P(=O)(O)O,0.7 µg/kg,–
CCCCN(CCCOc1ccccc1)CCC(O)(P(=O)(O)O)P(=O)(O)O,500 µg/kg,–
O=P(O)(O)C(O)(CCCCCN1CCCC1)P(=O)(O)O,250 µg/kg,–
O=P(O)(O)C(O)(CCN1CCC(c2cccc(F)c2)CC1)P(=O)(O)O,30 µg/kg,–
O=P(O)(O)C(O)(Cc1c[nH]cn1)P(=O)(O)O,0.3 µg/kg,–
O=P(O)(O)C(O)(Cc1ncc[nH]1)P(=O)(O)O,5 µg/kg,–
CP(=O)(O)C(Nc1nccs1)P(C)(=O)O (stereo not drawn),> 10000 µg/kg,–
O=P(O)(O)C(O)(CCN1CCCCCCC1)P(=O)(O)O,> 300 µg/kg,–
O=P(O)(O)C(Nc1nccs1)P(=O)(O)O,5 µg/kg,–
CN(CCc1ccccc1)CCC(O)(P(=O)(O)O)P(=O)(O)O,1.4 µg/kg,Therapeutic ratio [2]: 19; IC50 [3]: 0.02 µM; Ratio [4]: 1500; IC50 [5]: 30 µM
O=P(O)(O)C(O)(CCCN1CCC(c2ccccc2)CC1)P(=O)(O)O,100 µg/kg,–
O.O=P(O)(O)C(O)(Cn1ccnc1)P(=O)(O)O [ZOLEDRONIC ACID],–,ED50 [6]: 0.071 µg/kg; IC50 [3]: 0.002 µM; Ratio [4]: 15000; NOL [7]: > 1000 µg/kg; IC50 [8]: 30 µM; NOL [9]: 10 mM; ED50 [10]: 1.1 µg/kg; ED50 [11]: 0.17 µg/kg; ED100 [12]: 38000 µg/kg; ED50 [13]: 1.7 µg/kg
CC(CC(O)(P(=O)(O)O)P(=O)(O)O)N(C)C (stereo not drawn),18 µg/kg,–
CC(=O)NCCC(O)(P(=O)(O)O)P(=O)(O)O,> 1000 µg/kg,–
CN(CCCSc1ccccc1)CCC(O)(P(=O)(O)O)P(=O)(O)O,0.33 µg/kg,–
CN(C)CCC(N)(P(=O)(O)O)P(=O)(O)O [LIDADRONIC ACID],> 200 µg/kg,–
CN(CCCOc1ccccc1)CCC(O)(P(=O)(O)O)P(=O)(O)O,0.5 µg/kg,Therapeutic ratio [2]: 84; IC50 [3]: 0.04 µM; Ratio [4]: 225; IC50 [5]: 9 µM
O=P(O)(O)C(O)(CCN1CCC(c2ccccc2)C1)P(=O)(O)O (stereo not drawn),70 µg/kg,–
CN(C)C(P(=O)(O)O)P(=O)(O)O,> 3000 µg/kg,–
Cn1ccnc1NC(P(=O)(O)O)P(=O)(O)O,5 µg/kg,–
O=P(O)(O)C(O)(Cc1c[nH]c(-c2ccccc2)n1)P(=O)(O)O,> 3000 µg/kg,–
